From paper PMC12125705 (Journal of medicinal chemistry, 2017)

Tests used:
Experiment in all cases: MIC by microbroth dilution
Conditions in all cases: 24 h, 37 °C
[1] = tested on: MRSA 33591; assay type: cell-based, Staphylococcus aureus
Summary of the method: (§1)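 CLSI microbroth dilution in Mueller-Hinton broth. Strains were grown at 37 °C with shaking to log phase, pelleted, and resuspended in 0.85% saline to OD625 0.1. Final inoculum 5 × 10^5 CFU/mL in 96-well plates, tested in triplicate, incubated 24 h at 37 °C. Growth was read as OD at 625 nm.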

[2] = tested on: MRSA A960649; assay type: cell-based, Staphylococcus aureus
Summary of the method: as §1

[3] = tested on: S. aureus 29213; assay type: cell-based, Staphylococcus aureus
[4] = tested on: S. aureus 33591; assay type: cell-based, Staphylococcus aureus
[5] = tested on: S. epidermidis 12384; assay type: cell-based, Staphylococcus epidermidis
Summary of the method: as §1

[6] = tested on: E. faecium BM4105RF; assay type: cell-based, Enterococcus faecium
[7] = tested on: E. faecalis 29212; assay type: cell-based, Enterococcus faecalis
[8] = tested on: S. flexneri 2457NR517; assay type: cell-based, Shigella flexneri
[9] = tested on: E. coli 25922; assay type: cell-based, Escherichia coli
[10] = tested on: E. coli K12; assay type: cell-based, Escherichia coli
[11] = tested on: A. baumanni 19606; assay type: cell-based, Acinetobacter baumanni
Summary of the method: as §1

[12] = tested on: P. aeruginosa 27853; assay type: cell-based, Pseudomonas aeruginosa
[13] = tested on: K. pneumoniae NR15410; assay type: cell-based, Klebsiella pneumoniae
Summary of the method: as §1

[14] = tested on: E. cloacae 13047; assay type: cell-based, Enterobacter cloacae
Summary of the method: as §1

[15] = tested on: C. freundii 4747CFAA; assay type: cell-based, Citrobacter freundii
Summary of the method: as §1

6-(4-Methylpiperazin-1-yl)-2-(4-(2-(4-(oct-7-ynyl)-1H-1,2,3-triazol-1-yl)ethoxy)phenyl)-1H-benzo[d]imidazole [Compound 22]
MIC MRSA 33591 [1]: >32 µg/mL | MIC MRSA A960649 [2]: >32 µg/mL | MIC S. aureus 29213 [3]: 16 to 32 µg/mL | MIC S. aureus 33591 [4]: 16 to 32 µg/mL | MIC S. epidermidis 12384 [5]: >32 µg/mL | MIC E. faecium BM4105RF [6]: >32 µg/mL | MIC E. faecalis 29212 [7]: 16 to 32 µg/mL | MIC S. flexneri 2457NR517 [8]: >32 µg/mL | MIC E. coli 25922 [9]: 16 µg/mL | MIC E. coli K12 [10]: 16 µg/mL | MIC A. baumanni 19606 [11]: >32 µg/mL | MIC P. aeruginosa 27853 [12]: 16 µg/mL | MIC K. pneumoniae NR15410 [13]: >32 µg/mL | MIC E. cloacae 13047 [14]: >32 µg/mL | MIC C. freundii 4747CFAA [15]: >32 µg/mL
